Consider 23 compounds from ChEMBL document CHEMBL3763110, “A potent and selective inhibitor targeting human and murine 12/15-LOX” (Bioorg Med Chem, 2016).

Experiment [1] has as its target T1, Polyunsaturated fatty acid lipoxygenase ALOX15 (Mus musculus) (UniProt P39654).
T1 sequence (whole entry): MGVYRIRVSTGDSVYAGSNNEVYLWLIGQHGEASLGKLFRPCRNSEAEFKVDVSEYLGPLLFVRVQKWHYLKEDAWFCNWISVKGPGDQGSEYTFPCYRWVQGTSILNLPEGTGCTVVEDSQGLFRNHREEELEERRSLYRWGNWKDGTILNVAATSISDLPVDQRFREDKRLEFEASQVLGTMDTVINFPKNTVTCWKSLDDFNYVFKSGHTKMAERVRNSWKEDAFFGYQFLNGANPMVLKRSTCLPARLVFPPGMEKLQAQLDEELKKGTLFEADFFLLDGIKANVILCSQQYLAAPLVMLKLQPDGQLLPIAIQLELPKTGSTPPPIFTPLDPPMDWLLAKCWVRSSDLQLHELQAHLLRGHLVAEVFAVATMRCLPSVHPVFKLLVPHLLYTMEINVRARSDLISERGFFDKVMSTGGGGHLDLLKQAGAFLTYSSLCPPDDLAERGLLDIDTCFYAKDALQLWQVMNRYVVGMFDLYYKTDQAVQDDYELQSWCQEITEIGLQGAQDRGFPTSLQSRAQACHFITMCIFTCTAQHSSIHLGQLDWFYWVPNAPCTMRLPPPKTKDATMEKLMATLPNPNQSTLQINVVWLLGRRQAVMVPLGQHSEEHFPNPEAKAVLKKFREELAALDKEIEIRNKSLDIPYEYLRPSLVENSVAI
In words: Inhibition of glutamate-induced 12/15-LOX-dependent cell death in mouse HT22 cells assessed as increase in cell survival at 5 uM by LDH release assay. It counts as cell-based. The note with it: HT-22. The method in brief: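 Mouse HT-22 neuronal cells grown in DMEM with 10% FBS and penicillin/streptomycin. Seeded at 1 × 10^4 cells/well and treated 18h later at ~50–70% confluence. Medium was replaced and 5 mM glutamate added with compound at 5, 10 or 20 μM, or DMSO control (max 0.1% final). LDH measured separately in cell extracts and media; % LDH released to medium calculated after background subtraction.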
A general note: LDH in the medium is a marker of cell lysis.

Experiment [2] deals with T2, Polyunsaturated fatty acid lipoxygenase ALOX15 (Homo sapiens, UniProt P16050).
T2 sequence (P16050 whole entry): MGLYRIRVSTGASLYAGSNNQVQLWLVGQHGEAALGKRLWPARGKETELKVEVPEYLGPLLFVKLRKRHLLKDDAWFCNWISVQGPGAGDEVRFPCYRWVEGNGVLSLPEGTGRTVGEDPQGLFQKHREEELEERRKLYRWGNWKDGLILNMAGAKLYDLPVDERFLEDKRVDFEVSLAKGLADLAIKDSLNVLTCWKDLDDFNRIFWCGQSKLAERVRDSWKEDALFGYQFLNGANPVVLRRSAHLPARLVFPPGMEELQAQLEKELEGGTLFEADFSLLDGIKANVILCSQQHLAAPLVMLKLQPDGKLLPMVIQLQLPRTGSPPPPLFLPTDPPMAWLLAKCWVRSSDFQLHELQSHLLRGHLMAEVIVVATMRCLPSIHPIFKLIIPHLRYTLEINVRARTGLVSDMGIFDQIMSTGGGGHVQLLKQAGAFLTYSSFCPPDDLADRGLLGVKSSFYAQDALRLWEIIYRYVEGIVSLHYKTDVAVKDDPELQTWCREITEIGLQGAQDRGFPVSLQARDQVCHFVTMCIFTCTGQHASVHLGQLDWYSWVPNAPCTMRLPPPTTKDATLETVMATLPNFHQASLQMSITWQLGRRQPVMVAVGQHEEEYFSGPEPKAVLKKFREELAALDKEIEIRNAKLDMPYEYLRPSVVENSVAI
The experiment can be described thus: Inhibition of N-terminal His6-tagged human 12/15-LOX using arachidonic acid as substrate by UV-visible spectrophotometric analysis.

For experiment [3], the target named is T3, Polyunsaturated fatty acid lipoxygenase ALOX12 (Homo sapiens, UniProt P18054).
T3 sequence (P18054 whole entry): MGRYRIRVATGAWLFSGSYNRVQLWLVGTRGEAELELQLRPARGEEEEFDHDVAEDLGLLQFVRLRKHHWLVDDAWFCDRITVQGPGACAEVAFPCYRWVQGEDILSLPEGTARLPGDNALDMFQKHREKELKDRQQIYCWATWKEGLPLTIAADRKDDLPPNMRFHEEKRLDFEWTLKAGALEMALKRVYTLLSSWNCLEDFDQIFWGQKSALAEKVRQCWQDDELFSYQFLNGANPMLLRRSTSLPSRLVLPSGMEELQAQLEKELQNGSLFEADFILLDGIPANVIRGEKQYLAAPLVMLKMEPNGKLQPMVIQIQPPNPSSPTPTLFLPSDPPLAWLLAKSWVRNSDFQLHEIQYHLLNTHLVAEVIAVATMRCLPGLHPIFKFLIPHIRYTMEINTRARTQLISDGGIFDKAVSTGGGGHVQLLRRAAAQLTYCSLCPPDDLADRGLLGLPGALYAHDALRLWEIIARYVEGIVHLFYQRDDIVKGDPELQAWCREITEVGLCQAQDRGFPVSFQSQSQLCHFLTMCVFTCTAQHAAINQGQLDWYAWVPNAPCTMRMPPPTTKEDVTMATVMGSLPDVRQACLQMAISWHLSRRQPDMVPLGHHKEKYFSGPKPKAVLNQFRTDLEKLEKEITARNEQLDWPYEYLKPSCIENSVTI
In words: Inhibition of N-terminal His6-tagged human 12-LOX using arachidonic acid as substrate by UV-visible spectrophotometric analysis.

Experiment [4] deals with T4, Polyunsaturated fatty acid lipoxygenase ALOX15B (Homo sapiens, UniProt O15296).
T4 sequence (O15296 whole entry): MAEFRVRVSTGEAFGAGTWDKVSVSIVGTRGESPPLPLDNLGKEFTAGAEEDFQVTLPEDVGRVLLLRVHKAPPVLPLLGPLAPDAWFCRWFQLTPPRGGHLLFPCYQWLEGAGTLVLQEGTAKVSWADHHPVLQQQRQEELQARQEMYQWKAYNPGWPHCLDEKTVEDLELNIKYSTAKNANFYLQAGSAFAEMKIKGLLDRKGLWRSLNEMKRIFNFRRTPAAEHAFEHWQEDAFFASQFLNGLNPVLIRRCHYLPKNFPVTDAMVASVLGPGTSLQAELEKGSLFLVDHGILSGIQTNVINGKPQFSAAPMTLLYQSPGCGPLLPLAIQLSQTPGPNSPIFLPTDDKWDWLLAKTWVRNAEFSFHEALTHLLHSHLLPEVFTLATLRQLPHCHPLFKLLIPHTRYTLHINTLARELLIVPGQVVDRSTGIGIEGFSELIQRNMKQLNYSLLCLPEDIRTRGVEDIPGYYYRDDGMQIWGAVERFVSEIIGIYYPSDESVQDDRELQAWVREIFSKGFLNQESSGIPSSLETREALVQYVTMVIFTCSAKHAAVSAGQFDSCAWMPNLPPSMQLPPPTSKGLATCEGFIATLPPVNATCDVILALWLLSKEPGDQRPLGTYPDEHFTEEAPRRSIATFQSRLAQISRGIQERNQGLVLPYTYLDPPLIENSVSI
The experiment can be described thus: Inhibition of N-terminal His6-tagged human 15-LOX-2 using arachidonic acid as substrate by UV-visible spectrophotometric analysis.

For experiment [5], the target named is T5, Polyunsaturated fatty acid lipoxygenase ALOX15 (Homo sapiens) (UniProt P16050).
T5 sequence (whole entry): T2 sequence (P16050 whole entry)

For experiment [6], the target named is T6, Polyunsaturated fatty acid 5-lipoxygenase (Homo sapiens, UniProt P09917).
T6 sequence (P09917 whole entry): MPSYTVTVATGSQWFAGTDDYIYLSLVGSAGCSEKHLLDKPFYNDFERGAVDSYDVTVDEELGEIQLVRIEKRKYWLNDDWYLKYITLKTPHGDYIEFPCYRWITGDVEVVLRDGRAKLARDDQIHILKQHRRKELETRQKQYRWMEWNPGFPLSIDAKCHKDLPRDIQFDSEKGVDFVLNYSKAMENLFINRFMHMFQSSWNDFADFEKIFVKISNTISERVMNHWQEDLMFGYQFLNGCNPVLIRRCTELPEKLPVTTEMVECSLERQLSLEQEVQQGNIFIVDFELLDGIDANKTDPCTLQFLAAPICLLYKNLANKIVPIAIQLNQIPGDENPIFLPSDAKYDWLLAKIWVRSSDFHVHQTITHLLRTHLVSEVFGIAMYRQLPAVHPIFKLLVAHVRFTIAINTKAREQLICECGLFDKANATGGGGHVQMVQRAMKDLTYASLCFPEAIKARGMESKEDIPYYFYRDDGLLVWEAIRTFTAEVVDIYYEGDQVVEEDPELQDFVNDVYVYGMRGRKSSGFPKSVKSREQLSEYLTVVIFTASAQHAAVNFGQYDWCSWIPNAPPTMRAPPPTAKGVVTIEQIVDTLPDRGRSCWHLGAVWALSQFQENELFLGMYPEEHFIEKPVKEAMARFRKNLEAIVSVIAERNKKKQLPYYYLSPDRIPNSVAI
In words: Inhibition of human 5-LOX using arachidonic acid as substrate by UV-visible spectrophotometric analysis.

Experiment [7] deals with T7, Prostaglandin G/H synthase 2 (Homo sapiens, UniProt P35354).
T7 sequence (P35354 whole entry): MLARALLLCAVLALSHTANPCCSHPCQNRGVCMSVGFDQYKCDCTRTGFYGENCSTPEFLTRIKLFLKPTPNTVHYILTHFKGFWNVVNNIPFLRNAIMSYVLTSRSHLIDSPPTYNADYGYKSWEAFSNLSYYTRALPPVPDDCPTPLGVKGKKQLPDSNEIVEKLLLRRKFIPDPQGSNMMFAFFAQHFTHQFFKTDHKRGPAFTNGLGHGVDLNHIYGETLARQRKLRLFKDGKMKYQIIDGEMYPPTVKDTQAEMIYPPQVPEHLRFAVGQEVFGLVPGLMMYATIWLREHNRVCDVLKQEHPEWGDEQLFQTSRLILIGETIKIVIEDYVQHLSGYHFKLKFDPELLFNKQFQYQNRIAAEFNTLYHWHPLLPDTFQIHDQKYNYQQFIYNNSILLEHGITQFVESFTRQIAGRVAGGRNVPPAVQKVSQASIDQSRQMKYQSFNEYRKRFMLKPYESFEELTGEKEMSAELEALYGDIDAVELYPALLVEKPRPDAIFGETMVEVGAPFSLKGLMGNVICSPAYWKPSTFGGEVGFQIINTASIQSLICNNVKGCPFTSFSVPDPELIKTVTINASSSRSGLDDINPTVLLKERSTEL
The experiment can be described thus: Inhibition of human COX-2 by UV-visible spectrophotometric analysis.

In experiment [8] the target is T5, Polyunsaturated fatty acid lipoxygenase ALOX15 (Homo sapiens). This is another data set of the same source.

In the case of `Cc1ccc(O)c(-c2cc(-c3cccc(Br)c3)[nH]n2)c1`, in experiment [1], the Survival worked out at 18%. Also, it took 9.1 µM to reach half-maximal inhibition in experiment [2] (IC50).
`c1ccc(-c2cc(-c3ccccc3)[nH]n2)cc1` had an IC50 in experiment [2] of more than 50 µM.
Turning to `Oc1ccc(Cl)cc1-c1cc(-c2ccccc2Cl)[nH]n1`, the IC50 in experiment [2] is more than 50 µM.
As to `COc1ccc(O)c(-c2cc(-c3ccccc3Cl)[nH]n2)c1`, in experiment [1], the Survival stood at 83%.
Compound `COc1ccc(C(=O)c2c[nH]nc2-c2cc(C)ccc2O)cc1` yielded an IC50 in experiment [2] of more than 50 µM.
`Cc1ccc(O)c(-c2cc(C(=O)NCc3ccccc3)[nH]n2)c1` displayed an IC50 in experiment [2] of more than 50 µM.
The compound `COc1ccc(-c2cc(-c3ccc(C)cc3)[nH]n2)c(O)c1` returned an IC50 in experiment [2] of more than 50 µM.
Regarding `Cc1ccc(O)c(-c2cc(-c3cccc(F)c3)[nH]n2)c1`, the Survival in experiment [1] worked out at 49%. Inhibition in experiment [2] was half-maximal at 10 µM (IC50).
In the case of `Cc1ccc(O)c(-c2cc(-c3ccccc3C)[nH]n2)c1`, the IC50 in experiment [3] was more than 50 µM; in experiment [4] it was more than 50 µM; in experiment [6], more than 100 µM; in experiment [2], 3.4 µM; in experiment [7] it was more than 100 µM. The compound further yielded a Kic in experiment [5] of 1 µM. The Survival in experiment [1] came out at 20%. In experiment [8], this compound showed a Kiuc of 6 µM.
Consider `Cc1ccccc1-c1cc(-c2ccccc2O)n[nH]1`, for which the IC50 in experiment [2] was determined as 7 µM.
Consider `Oc1ccccc1-c1cc(-c2ccco2)[nH]n1`, for which the Survival in experiment [1] is 34%. In addition, in experiment [2], the IC50 is 7 µM.
Regarding `Oc1ccccc1-c1cc(-c2ccccc2Cl)[nH]n1`, the midpoint of inhibition in experiment [2], the IC50, lay at 4 µM.
On to `Cc1ccc(-c2cc(-c3ccccc3C)[nH]n2)c(O)c1`, for which the Survival in experiment [1] is 71%. The compound further returned an IC50 in experiment [2] of 10 µM.
Consider `Oc1ccc(Br)cc1-c1cc(-c2ccccc2)[nH]n1`, for which the half-maximal inhibitory concentration (IC50) in experiment [2] was more than 50 µM.
Regarding `COc1ccc(O)c(-c2cc(-c3cccc(Br)c3)[nH]n2)c1`, the Survival in experiment [1] stood at 70%. This compound returned a half-inhibitory concentration (IC50) in experiment [2] of 7 µM.
Take `COc1ccc(O)c(-c2cc(-c3ccccc3Cl)n[nH]2)c1`: in experiment [2], the IC50 is 6.6 µM.
As to `COc1ccc(-c2cc(-c3cc(OC)ccc3O)[nH]n2)cc1`, the Survival in experiment [1] was found to be 96%. Moreover, in experiment [2], 6 µM corresponded to half-maximal inhibition (IC50).
With `COc1ccc(-c2cc(-c3ccccc3O)[nH]n2)cc1`, in experiment [1], the Survival is 7%. In addition, the IC50 in experiment [2] worked out at 10 µM.
With `Oc1ccc(Br)cc1-c1cc(-c2ccccc2Cl)[nH]n1`, the IC50 in experiment [2] is more than 50 µM.
`COc1ccc(O)c(-c2cc(-c3ccc(F)cc3)[nH]n2)c1`: the Survival in experiment [1] is 78%. In experiment [2], this compound came in with an IC50 of 11 µM.
On to `Cc1ccc(-c2cc(-c3ccc(C)cc3O)[nH]n2)cc1`, for which the IC50 in experiment [2] is more than 50 µM.
In experiment [2], `Oc1ccccc1-c1cc[nH]n1` displayed an IC50 of more than 50 µM.
For `Cc1ccccc1-c1cc(-c2ccccc2O)[nH]n1`, in experiment [1], the Survival stood at 76%.

One may read the IC50 as the point on the concentration scale where inhibition reaches its midpoint.
